Measured values: ChEMBL document CHEMBL1122792, “Synthesis and biological evaluation of radiolabeled beta-ruthenocenylalanine” (J Med Chem, 1984)

Legend:
Mus musculus [1] = experiment: Distribution of Radioactivity in small intestine of CD-1 Mice by intravenous administration of compound after 1 hr expressed as dose/gram; format: ADME, organism-based; settings: in vivo
Outline: (§1)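 Female CD-1 mice, 7 1/2 weeks old (25-29 g), fed and watered ad libitum. Agent given in physiological saline, pH adjusted to 7.4 and filtered, by lateral tail vein injection under ether anesthesia. Tissues collected at 5 min, 1 h, 4 h and 1 day. Injectate samples counted as standard; results as mean % injected dose/g with range.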

Mus musculus [2] = experiment: Distribution of Radioactivity in lungs of CD-1 Mice by intravenous administration of compound after 5 minutes expressed as dose/gram; format: ADME, organism-based, Lung; settings: in vivo; outline: as §1
Rattus norvegicus [3] = experiment: Distribution of Radioactivity in pancreas of Fisher 344 Rats by intravenous administration of compound after 1 hour expressed as dose/gram; format: ADME, organism-based; settings: in vivo
Outline: (§2)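 Female Fischer 344 rats, 10-12 weeks old (170-200 g), fed and watered ad libitum; four rats per time point. Each received ~6.3 μCi in 0.05 mL saline (pH 7.4, filtered), given by lateral tail vein under ether anesthesia. Tissues taken at 5 min, 1 h, 4 h and 1 day. Injectate standards used; values as mean % injected dose/g with range.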

Rattus norvegicus [4] = experiment: Distribution of Radioactivity in spleen of Fisher 344 Rats by intravenous administration of compound after 4 hour expressed as dose/gram; format: ADME, organism-based; settings: in vivo
Outline: (§3)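 Female Fischer 344 rats, 10-12 weeks old (170-200 g), food and water ad libitum; four rats per time point. About 6.3 μCi given in 0.05 mL saline (pH 7.4, filtered) by lateral tail vein under ether anesthesia. Tissues sampled at 5 min, 1 h, 4 h or 1 day. %ID/g computed from injectate standards; mean and range given.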

Rattus norvegicus [5] = experiment: Distribution of Radioactivity in spleen of Fisher 344 Rats by intravenous administration of compound after 1 day expressed as dose/gram; format: ADME, organism-based; settings: in vivo, 24 h; outline: as §3
Mus musculus [6] = experiment: Distribution of Radioactivity in kidneys of CD-1 Mice by intravenous administration of compound after 1 day expressed as dose/gram; format: ADME, organism-based, Kidney; settings: in vivo, 24 h; outline: as §1
Rattus norvegicus [7] = experiment: Distribution of Radioactivity in spleen of Fisher 344 Rats by intravenous administration of compound after 1 hour expressed as dose/gram; format: ADME, organism-based; settings: in vivo; outline: as §3
Rattus norvegicus [8] = experiment: Distribution of Radioactivity in small intestine of Fisher 344 Rats by intravenous administration of compound after 1 day expressed as dose/gram; format: ADME, organism-based; settings: in vivo, 24 h; outline: as §3
Rattus norvegicus [9] = experiment: Distribution of Radioactivity in thymus of Fisher 344 Rats by intravenous administration of compound after 1 day expressed as dose/gram; format: ADME, organism-based; settings: in vivo, 24 h; outline: as §3
Mus musculus [10] = experiment: Distribution of Radioactivity in adrenals of CD-1 Mice by intravenous administration of compound after 1 hr expressed as dose/gram; format: ADME, organism-based, Adrenal gland; settings: in vivo; outline: as §1
Rattus norvegicus [11] = experiment: Distribution of Radioactivity in spleen of Fisher 344 Rats by intravenous administration of compound after 5 minutes expressed as dose/gram; format: ADME, organism-based; settings: in vivo; outline: as §3
Mus musculus [12] = experiment: Distribution of Radioactivity in adrenals of CD-1 Mice by intravenous administration of compound after 5 minutes expressed as dose/gram; format: ADME, organism-based, Adrenal gland; settings: in vivo; outline: as §1
Mus musculus [13] = experiment: Distribution of Radioactivity in adrenals of CD-1 Mice by intravenous administration of compound after 1 day expressed as dose/gram; format: ADME, organism-based, Adrenal gland; settings: in vivo, 24 h; outline: as §1
Mus musculus [14] = experiment: Distribution of Radioactivity in spleen of CD-1 Mice by intravenous administration of compound after 5 minutes expressed as dose/gram; format: ADME, organism-based; settings: in vivo
Outline: (§4)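 Female CD-1 mice, 7 1/2 weeks old (25-29 g), fed and watered ad libitum. Radiotracer in physiological saline, pH 7.4, filtered, injected via lateral tail vein under ether anesthesia. Tissues taken at 5 min, 1 h, 4 h or 1 day. Percent injected dose per gram calculated against assayed samples of the injected solution; mean with range reported.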

Rattus norvegicus [15] = experiment: Distribution of Radioactivity in adrenals of Fisher 344 Rats by intravenous administration of compound after 1 hour expressed as dose/gram; format: ADME, organism-based, Adrenal gland; settings: in vivo; outline: as §2
Mus musculus [16] = experiment: Distribution of Radioactivity in thymus of CD-1 Mice by intravenous administration of compound after 5 minutes expressed as dose/gram; format: ADME, organism-based; settings: in vivo; outline: as §4
Mus musculus [17] = experiment: Distribution of Radioactivity in liver of CD-1 Mice by intravenous administration of compound after 1 day expressed as dose/gram; format: ADME, organism-based; settings: in vivo, 24 h; outline: as §1
Rattus norvegicus [18] = experiment: Distribution of Radioactivity in small intestine of Fisher 344 Rats by intravenous administration of compound after 4 hour expressed as dose/gram; format: ADME, organism-based; settings: in vivo; outline: as §3
Rattus norvegicus [19] = experiment: Distribution of Radioactivity in kidneys of Fisher 344 Rats by intravenous administration of compound after 5 minutes expressed as dose/gram; format: ADME, organism-based, Kidney; settings: in vivo; outline: as §2
Rattus norvegicus [20] = experiment: Distribution of Radioactivity in lungs of Fisher 344 Rats by intravenous administration of compound after 5 minutes expressed as dose/gram; format: ADME, organism-based, Lung; settings: in vivo; outline: as §2
Mus musculus [21] = experiment: Distribution of Radioactivity in small intestine of CD-1 Mice by intravenous administration of compound after 5 minutes expressed as dose/gram; format: ADME, organism-based; settings: in vivo; outline: as §4
Mus musculus [22] = experiment: Distribution of Radioactivity in liver of CD-1 Mice by intravenous administration of compound after 1 hr expressed as dose/gram; format: ADME, organism-based; settings: in vivo; outline: as §1
Rattus norvegicus [23] = experiment: Distribution of Radioactivity in thymus of Fisher 344 Rats by intravenous administration of compound after 4 hour expressed as dose/gram; format: ADME, organism-based; settings: in vivo; outline: as §3
Mus musculus [24] = experiment: Distribution of Radioactivity in lungs of CD-1 Mice by intravenous administration of compound after 1 day expressed as dose/gram; format: ADME, organism-based, Lung; settings: in vivo, 24 h; outline: as §1
Rattus norvegicus [25] = experiment: Distribution of Radioactivity in liver of Fisher 344 Rats by intravenous administration of compound after 1 day expressed as dose/gram; format: ADME, organism-based; settings: in vivo, 24 h; outline: as §2
Rattus norvegicus [26] = experiment: Distribution of Radioactivity in liver of Fisher 344 Rats by intravenous administration of compound after 5 minutes expressed as dose/gram; format: ADME, organism-based; settings: in vivo; outline: as §2
Mus musculus [27] = experiment: Distribution of Radioactivity in liver of CD-1 Mice by intravenous administration of compound after 4 hour expressed as dose/gram; format: ADME, organism-based; settings: in vivo; outline: as §1
Rattus norvegicus [28] = experiment: Distribution of Radioactivity in liver of Fisher 344 Rats by intravenous administration of compound after 4 hour expressed as dose/gram; format: ADME, organism-based; settings: in vivo; outline: as §2
Rattus norvegicus [29] = experiment: Distribution of Radioactivity in thymus of Fisher 344 Rats by intravenous administration of compound after 5 minutes expressed as dose/gram; format: ADME, organism-based; settings: in vivo; outline: as §3
Rattus norvegicus [30] = experiment: Distribution of Radioactivity in stomach of Fisher 344 Rats by intravenous administration of compound after 1 hour expressed as dose/gram; format: ADME, organism-based; settings: in vivo; outline: as §3
Mus musculus [31] = experiment: Distribution of Radioactivity in kidneys of CD-1 Mice by intravenous administration of compound after 5 minutes expressed as dose/gram; format: ADME, organism-based, Kidney; settings: in vivo; outline: as §1
Mus musculus [32] = experiment: Distribution of Radioactivity in blood of CD-1 Mice by intravenous administration of compound after 5 minutes expressed as dose/gram; format: ADME, organism-based; settings: in vivo; outline: as §1
Mus musculus [33] = experiment: Distribution of Radioactivity in pancreas of CD-1 Mice by intravenous administration of compound after 4 hr expressed as dose/gram; format: ADME, organism-based; settings: in vivo; outline: as §1
Mus musculus [34] = experiment: Distribution of Radioactivity in stomach of CD-1 Mice by intravenous administration of compound after 4 hr expressed as dose/gram; format: ADME, organism-based; settings: in vivo; outline: as §4
Rattus norvegicus [35] = experiment: Distribution of Radioactivity in liver of Fisher 344 Rats by intravenous administration of compound after 1 hour expressed as dose/gram; format: ADME, organism-based; settings: in vivo; outline: as §2
Rattus norvegicus [36] = experiment: Distribution of Radioactivity in thymus of Fisher 344 Rats by intravenous administration of compound after 1 hour expressed as dose/gram; format: ADME, organism-based; settings: in vivo; outline: as §3
Mus musculus [37] = experiment: Distribution of Radioactivity in adrenals of CD-1 Mice by intravenous administration of compound after 4 hr expressed as dose/gram; format: ADME, organism-based, Adrenal gland; settings: in vivo; outline: as §1
Mus musculus [38] = experiment: Distribution of Radioactivity in blood of CD-1 Mice by intravenous administration of compound after 1 hr expressed as dose/gram; format: ADME, organism-based; settings: in vivo; outline: as §1
Rattus norvegicus [39] = experiment: Distribution of Radioactivity in pancreas of Fisher 344 Rats by intravenous administration of compound after 5 minutes expressed as dose/gram; format: ADME, organism-based; settings: in vivo; outline: as §2
Rattus norvegicus [40] = experiment: Distribution of Radioactivity in stomach of Fisher 344 Rats by intravenous administration of compound after 1 day expressed as dose/gram; format: ADME, organism-based; settings: in vivo, 24 h; outline: as §3

Injected (Mus musculus [1]): 2.641% | Injected (Mus musculus [2]): 3.603% | Injected (Rattus norvegicus [3]): 0.299% | Injected (Rattus norvegicus [4]): 0.062% | Injected (Rattus norvegicus [5]): 0.065% | Injected (Mus musculus [6]): 0.871% | Injected (Rattus norvegicus [7]): 0.14% | Injected (Rattus norvegicus [8]): 0.044% | Injected (Rattus norvegicus [9]): 0.024% | Injected (Mus musculus [10]): 1.054% | Injected (Rattus norvegicus [11]): 0.355% | Injected (Mus musculus [12]): 6.85% | Injected (Mus musculus [13]): 0.556% | Injected (Mus musculus [14]): 1.348% | Injected (Rattus norvegicus [15]): 0.141% | Injected (Mus musculus [16]): 2.579% | Injected (Mus musculus [17]): 0.508% | Injected (Rattus norvegicus [18]): 0.218% | Injected (Rattus norvegicus [19]): 5.44% | Injected (Rattus norvegicus [20]): 1.123% | Injected (Mus musculus [21]): 1.739% | Injected (Mus musculus [22]): 1.784% | Injected (Rattus norvegicus [23]): 0.035% | Injected (Mus musculus [24]): 0.252% | Injected (Rattus norvegicus [25]): 0.15% | Injected (Rattus norvegicus [26]): 2.844% | Injected (Mus musculus [27]): 1.01% | Injected (Rattus norvegicus [28]): 0.278% | Injected (Rattus norvegicus [29]): 0.335% | Injected (Rattus norvegicus [30]): 0.081% | Injected (Mus musculus [31]): 15.745% | Injected (Mus musculus [32]): 6.768% | Injected (Mus musculus [33]): 0.16% | Injected (Mus musculus [34]): 0.166% | Injected (Rattus norvegicus [35]): 1.27% | Injected (Rattus norvegicus [36]): 0.13% | Injected (Mus musculus [37]): 0.786% | Injected (Mus musculus [38]): 1.039% | Injected (Rattus norvegicus [39]): 0.361% | Injected (Rattus norvegicus [40]): 0.023%
Substance: beta-[103,106Ru]Ruthenocenylalanine
